{
  "source": "ChEMBL document CHEMBL3593158",
  "about": "“Dirchromones: Cytotoxic Organic Sulfur Compounds Isolated from Dirca palustris” (J Nat Prod, 2015)",
  "key": {"Candida albicans": {"system": "Candida albicans", "experiment": "Antifungal activity against Candida albicans incubated for 24 hrs by microdilution method", "assay_type": "functional, organism-based", "summary_of_the_method": "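Yeast tested by modified microdilution at 2 × 10^3 C. albicans per well in Sabouraud dextrose. Compounds were dissolved in DMSO, diluted in Sabouraud dextrose and added at increasing concentrations (final DMSO 0.1% v/v). Plates incubated 24 h at 37 °C.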"}, "Staphylococcus aureus": {"system": "Staphylococcus aureus", "experiment": "Antibacterial activity against Staphylococcus aureus ATCC 25923 incubated for 24 hrs by microdilution method", "assay_type": "functional", "summary_of_the_method": "(§1)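 Modified microdilution in nutrient broth with exponentially growing bacteria per well: E. coli at 5 × 10^3, S. aureus at 3.5 × 10^4. Increasing compound concentrations were dissolved in DMSO and diluted in broth (final DMSO 0.1% v/v). Plates incubated 24 h at 37 °C.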"}, "[1]": {"experiment": "Cytotoxicity against human DLD1 cells assessed as inhibition of cell growth incubated for 48 hrs by Hoechst assay", "assay_type": "functional, cell-based", "details": "DLD-1, 48 h", "summary_of_the_method": "(§2)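 Cells from ATCC, grown in MEM with Earle's salts, 10% fetal calf serum, vitamins, sodium pyruvate, nonessential amino acids and penicillin/streptomycin at 37 °C in humidified 5% CO2. 5 × 10^3 exponentially growing cells per well adhered for 16 h, then were exposed 48 h to increasing concentrations in medium (final DMSO 0.5% v/v). Hoechst staining read-out; IC50 is the concentration inhibiting growth by 50%.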"}, "Escherichia coli": {"system": "Escherichia coli", "experiment": "Antibacterial activity against Escherichia coli ATCC 25922 incubated for 24 hrs by microdilution method", "assay_type": "functional, organism-based", "summary_of_the_method": "as §1"}, "A549 [2]": {"system": "A549", "experiment": "Cytotoxicity against human A549 cells assessed as inhibition of cell growth incubated for 48 hrs by Hoechst assay", "assay_type": "functional, cell-based", "details": "A549, 48 h", "summary_of_the_method": "as §2"}, "[3]": {"experiment": "Cytotoxicity against human WS1 cells assessed as inhibition of cell growth incubated for 48 hrs by Hoechst assay", "assay_type": "cell-based", "details": "WS1, 48 h", "summary_of_the_method": "as §2"}, "DLD-1": {"system": "DLD-1", "experiment": "Selectivity index, ratio of IC50 for human WS1 cells to IC50 for human DLD1 cells", "assay_type": "functional"}, "A549 [4]": {"system": "A549", "experiment": "Selectivity index, ratio of IC50 for human A549 cells to IC50 for human DLD1 cells", "assay_type": "functional"}},
  "note": "pIC50: −log10 of the molar value. Active and inactive are the calls of the source. No cut-off for these calls is given here.",
  "data": [
    {"compound": "COc1cc2oc(/C=C/[S+](C)[O-])cc(=O)c2cc1O", "note": "(stereo not drawn)", "values": [
      {"measurement": "Activity", "setting": "Candida albicans", "result": "inactive"},
      {"measurement": "MIC90", "setting": "Staphylococcus aureus; ATCC 25923, 24 h", "result": 14, "unit": "µg/mL"},
      {"measurement": "pIC50", "setting": "[1]", "result": "< 5.00"},
      {"measurement": "Activity", "setting": "Escherichia coli", "result": "inactive"},
      {"measurement": "pIC50", "setting": "A549 [2]", "result": "< 5.00"},
      {"measurement": "pIC50", "setting": "[3]", "result": "< 5.00"}
    ]},
    {"compound": "C[S+]([O-])/C=C/c1cc(=O)c2cc(O)ccc2o1", "note": "(stereo not drawn)", "values": [
      {"measurement": "Activity", "setting": "Candida albicans", "result": "inactive"},
      {"measurement": "MIC90", "setting": "Staphylococcus aureus; ATCC 25923, 24 h", "result": 7.8, "unit": "µg/mL"},
      {"measurement": "pIC50", "setting": "[1]", "result": "< 5.00"},
      {"measurement": "Activity", "setting": "Escherichia coli", "result": "inactive"},
      {"measurement": "pIC50", "setting": "A549 [2]", "result": "< 5.00"},
      {"measurement": "pIC50", "setting": "[3]", "result": "< 5.00"}
    ]},
    {"compound": "COc1ccc2c(=O)cc(/C=C/[S+](C)[O-])oc2c1OC", "note": "(stereo not drawn)", "values": [
      {"measurement": "Activity", "setting": "Candida albicans", "result": "inactive"},
      {"measurement": "MIC90", "setting": "Staphylococcus aureus; ATCC 25923, 24 h", "result": 18.4, "unit": "µg/mL"},
      {"measurement": "pIC50", "setting": "[1]", "result": 5.48},
      {"measurement": "Activity", "setting": "Escherichia coli", "result": "inactive"},
      {"measurement": "pIC50", "setting": "A549 [2]", "result": "< 5.00"},
      {"measurement": "pIC50", "setting": "[3]", "result": "< 5.00"}
    ]},
    {"compound": "COc1ccc2c(=O)cc(/C=C/[S+](C)[O-])oc2c1", "note": "(stereo not drawn)", "values": [
      {"measurement": "Activity", "setting": "Candida albicans", "result": "inactive"},
      {"measurement": "MIC90", "setting": "Staphylococcus aureus; ATCC 25923, 24 h", "result": 8.3, "unit": "µg/mL"},
      {"measurement": "pIC50", "setting": "[1]", "result": 5.74},
      {"measurement": "Activity", "setting": "Escherichia coli", "result": "inactive"},
      {"measurement": "pIC50", "setting": "A549 [2]", "result": 4.98},
      {"measurement": "pIC50", "setting": "[3]", "result": 5.05},
      {"measurement": "Ratio IC50", "setting": "DLD-1", "result": 5},
      {"measurement": "Ratio IC50", "setting": "A549 [4]", "result": 5.8}
    ]},
    {"compound": "COc1cc([C@@H]2c3cc4c(cc3[C@@H](O[C@@H]3O[C@@H]5CO[C@@H](C)O[C@H]5[C@H](O)[C@H]3O)[C@H]3COC(=O)[C@H]23)OCO4)cc(OC)c1O", "note": "[ETOPOSIDE]", "values": [
      {"measurement": "pIC50", "setting": "[1]", "result": 5.48},
      {"measurement": "pIC50", "setting": "A549 [2]", "result": 6.32},
      {"measurement": "pIC50", "setting": "[3]", "result": "< 5.00"}
    ]},
    {"compound": "GENTAMICIN", "values": [
      {"measurement": "MIC90", "setting": "Staphylococcus aureus", "result": 0.04, "unit": "µg/mL"}
    ]},
    {"compound": "C[S+]([O-])/C=C/c1cc(=O)c2ccccc2o1", "note": "(stereo not drawn)", "values": [
      {"measurement": "Activity", "setting": "Candida albicans", "result": "inactive"},
      {"measurement": "MIC90", "setting": "Staphylococcus aureus; ATCC 25923, 24 h", "result": 3.7, "unit": "µg/mL"},
      {"measurement": "pIC50", "setting": "[1]", "result": 6.00},
      {"measurement": "Activity", "setting": "Escherichia coli", "result": "inactive"},
      {"measurement": "pIC50", "setting": "A549 [2]", "result": 5.00},
      {"measurement": "pIC50", "setting": "[3]", "result": 5.05},
      {"measurement": "Ratio IC50", "setting": "DLD-1", "result": 9},
      {"measurement": "Ratio IC50", "setting": "A549 [4]", "result": 10}
    ]},
    {"compound": "COc1cc2oc(/C=C/[S+](C)[O-])cc(=O)c2cc1OC", "note": "(stereo not drawn)", "values": [
      {"measurement": "Activity", "setting": "Candida albicans", "result": "inactive"},
      {"measurement": "MIC90", "setting": "Staphylococcus aureus; ATCC 25923, 24 h", "result": 18.4, "unit": "µg/mL"},
      {"measurement": "pIC50", "setting": "[1]", "result": 5.38},
      {"measurement": "Activity", "setting": "Escherichia coli", "result": "inactive"},
      {"measurement": "pIC50", "setting": "A549 [2]", "result": "< 5.00"},
      {"measurement": "pIC50", "setting": "[3]", "result": "< 5.00"}
    ]},
    {"compound": "COc1ccc2oc(/C=C/[S+](C)[O-])cc(=O)c2c1", "note": "(stereo not drawn)", "values": [
      {"measurement": "Activity", "setting": "Candida albicans", "result": "inactive"},
      {"measurement": "MIC90", "setting": "Staphylococcus aureus; ATCC 25923, 24 h", "result": 4.1, "unit": "µg/mL"},
      {"measurement": "pIC50", "setting": "[1]", "result": 5.96},
      {"measurement": "Activity", "setting": "Escherichia coli", "result": "inactive"},
      {"measurement": "pIC50", "setting": "A549 [2]", "result": 5.05},
      {"measurement": "pIC50", "setting": "[3]", "result": 5.22},
      {"measurement": "Ratio IC50", "setting": "DLD-1", "result": 5},
      {"measurement": "Ratio IC50", "setting": "A549 [4]", "result": 8.2}
    ]},
    {"compound": "COc1ccc2c(=O)cc(/C=C/[S+](C)[O-])oc2c1O", "note": "(stereo not drawn)", "values": [
      {"measurement": "Activity", "setting": "Candida albicans", "result": "inactive"},
      {"measurement": "MIC90", "setting": "Staphylococcus aureus; ATCC 25923, 24 h", "result": 14, "unit": "µg/mL"},
      {"measurement": "pIC50", "setting": "[1]", "result": "< 5.00"},
      {"measurement": "Activity", "setting": "Escherichia coli", "result": "inactive"},
      {"measurement": "pIC50", "setting": "A549 [2]", "result": "< 5.00"},
      {"measurement": "pIC50", "setting": "[3]", "result": "< 5.00"}
    ]}
  ]
}
